Test results published in ChEMBL document CHEMBL1125736, “N-[(omega-amino-1-hydroxyalkyl)phenyl]methanesulfonamide derivatives with class III antiarrhythmic activity” (1991).

Tests used:
Canis familiaris [1] = experiment: Conduction time from Q wave to T wave of lead II electrocardiogram corrected for heart rate was tested in dogs at a dose of 0.3 mg/kg through intravenous administration. (baseline value- 352+/-7); assay type: functional, Canis lupus familiaris
Oryctolagus cuniculus [2] = species on record: Oryctolagus cuniculus; experiment: Tested for conduction time measured at a pacing rate of 1 Hz in vitro with rabbit heart tissue preparations.; assay type: functional
Summary of the method: (§1)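 Isolated rabbit heart tissues, all from one heart, each its own baseline; 2 h equilibration, perfusate changed every 15 min, basal stimulation 2 Hz between measurements. Exposed to 10^-7, 10^-6 and 10^-5 M drug, 15 min each; values reported at 10^-5 M as percent change from baseline. Drug solutions prepared daily in glass-distilled water. Force and rate recorded on polygraph.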

Canis familiaris [3] = experiment: Conduction time from the His bundle to the onset of ventricular depolarizations was tested in dogs at a dose of 0.3 mg/kg through intravenous administration. (baseline value- 17+/-1 ); assay type: functional, Canis lupus familiaris, Cardiac ventricle
Oryctolagus cuniculus [4] = species on record: Oryctolagus cuniculus; experiment: Tested for rate automaticity measured in beats per minute from unpaced right atria of rabbit heart.; assay type: functional; summary of the method: as §1
Canis familiaris [5] = experiment: Conduction time for ventricular refractory period of the second premature stimulus was tested in dogs at a dose of 3.0 mg/kg through intravenous administration. (baseline value- 123+/-4); assay type: functional, Canis lupus familiaris, Cardiac ventricle
Canis familiaris [6] = experiment: Compound was tested in vivo in dogs at a dose of 1.0 mg/kg through intravenous route and number of dogs in which sustained ventricular arrhythmias were induced was recorded.(Base line value-1)
Canis familiaris [7] = experiment: Compound was tested in vivo in dogs at a dose of 1.0 mg/kg through intravenous route and number of dogs in which nonsustained ventricular arrhythmias were induced was recorded.(Base line value-2)
Canis familiaris [8] = experiment: Conduction time for ventricular refractory period of the first premature stimulus was tested in dogs at a dose of 0.3 mg/kg through intravenous administration. (baseline value- 137+/-4); assay type: functional, Canis lupus familiaris, Cardiac ventricle
Canis familiaris [9] = experiment: Compound was tested in vivo in dogs at a dose of 0.1 mg/kg through intravenous route and number of dogs in which nonsustained ventricular arrhythmias were induced was recorded.(Base line value-2)
Canis familiaris [10] = experiment: Compound was tested in vivo in dogs at a dose of 3.0 mg/kg through intravenous route and number of dogs in which nonsustained ventricular arrhythmias were induced was recorded.(Base line value-2)
Canis familiaris [11] = experiment: Conduction time from the atrium to His bundle was tested in dogs at a dose of 3.0 mg/kg through intravenous administration. (baseline value 73+/-3 ); assay type: functional, Canis lupus familiaris
Canis familiaris [12] = experiment: Compound was tested in vivo in dogs at a dose of 0.1 mg/kg through intravenous route and number of dogs in which ventricular arrhythmias were not indicible was recorded.(Base line value-2)
Canis familiaris [13] = experiment: Compound was tested in vivo in dogs at a dose of 0.1 mg/kg through intravenous route and number of dogs in which sustained ventricular arrhythmias were induced was recorded.(Base line value-1)
Canis familiaris [14] = experiment: Compound was tested in vivo in dogs at a dose of 1.0 mg/kg through intravenous route and number of dogs in which ventricular arrhythmias were not indicible was recorded.(Base line value-2)
Canis familiaris [15] = experiment: Compound was tested in vivo in dogs at a dose of 0.3 mg/kg through intravenous route and number of dogs in which nonsustained ventricular arrhythmias were induced was recorded.(Base line value-2)
Canis familiaris [16] = experiment: Compound was tested in vivo in dogs at a dose of 3.0 mg/kg through intravenous route and number of dogs in which ventricular fibrillation was induced was recorded.(Base line value-1)
Oryctolagus cuniculus [17] = species on record: Oryctolagus cuniculus; experiment: Tested for conduction time measured at a pacing rate of 3 Hz in vitro with rabbit heart tissue preparations.; assay type: functional; summary of the method: as §1
Canis familiaris [18] = experiment: Conduction time for ventricular refractory period of the second premature stimulus was tested in dogs at a dose of 1.0 mg/kg through intravenous administration. (baseline value- 123+/-4); assay type: functional, Canis lupus familiaris, Cardiac ventricle
Canis familiaris [19] = experiment: Conduction time from Q wave to T wave of lead II electrocardiogram corrected for heart rate was tested in dogs at a dose of 1.0 mg/kg through intravenous administration. (baseline value- 352+/-7); assay type: functional, Canis lupus familiaris
Oryctolagus cuniculus [20] = species on record: Oryctolagus cuniculus; experiment: Tested for effective refractory period measured at a pacing rate of 3 Hz in vitro with rabbit heart tissue preparations.; assay type: functional; design: unit: %; summary of the method: as §1
Canis familiaris [21] = experiment: Conduction time from the atrium to His bundle was tested in dogs at a dose of 0.3 mg/kg through intravenous administration. (baseline value- 73+/-3 ); assay type: functional, Canis lupus familiaris
Canis familiaris [22] = experiment: Conduction time from Q wave to T wave of lead II electrocardiogram corrected for heart rate was tested in dogs at a dose of 3.0 mg/kg through intravenous administration. (baseline value- 352+/-7); assay type: functional, Canis lupus familiaris
Canis familiaris [23] = experiment: Conduction time for ventricular refractory period of the first premature stimulus was tested in dogs at a dose of 0.1 mg/kg through intravenous administration. (baseline value- 137+/-4); assay type: functional, Canis lupus familiaris, Cardiac ventricle
Oryctolagus cuniculus [24] = species on record: Oryctolagus cuniculus; experiment: Tested for effective refractory period measured at a pacing rate of 1 Hz in vitro with rabbit heart tissue preparations.; assay type: functional; summary of the method: as §1
Oryctolagus cuniculus [25] = species on record: Oryctolagus cuniculus; experiment: Tested for force of contraction measured in mg at a pacing rate of 2 Hz in vitro with rabbit heart tissue preparations.; assay type: functional; summary of the method: as §1
Canis familiaris [26] = experiment: Compound was tested in vivo in dogs at a dose of 3.0 mg/kg through intravenous route and number of dogs in which sustained ventricular arrhythmias were induced was recorded.(Base line value-1)
Canis familiaris [27] = experiment: Compound was tested in vivo in dogs at a dose of 0.3 mg/kg through intravenous route and number of dogs in which ventricular arrhythmias were not indicible was recorded.(Base line value-2)
Canis familiaris [28] = experiment: Conduction time from the His bundle to the onset of ventricular depolarizations was tested in dogs at a dose of 3.0 mg/kg through intravenous administration. (baseline value- 17+/-1 ); assay type: functional, Canis lupus familiaris, Cardiac ventricle
Canis familiaris [29] = experiment: Compound was tested in vivo in dogs at a dose of 0.3 mg/kg through intravenous route and number of dogs in which ventricular fibrillation was induced was recorded.(Base line value-1)
Canis familiaris [30] = experiment: Conduction time from Q wave to T wave of lead II electrocardiogram corrected for heart rate was tested in dogs at a dose of 0.1 mg/kg through intravenous administration. (baseline value- 352+/-7); assay type: functional, Canis lupus familiaris
Canis familiaris [31] = experiment: Conduction time from the His bundle to the onset of ventricular depolarizations was tested in dogs at a dose of 0.1 mg/kg through intravenous administration. (baseline value- 17+/-1 ); assay type: functional, Canis lupus familiaris, Cardiac ventricle
Canis familiaris [32] = experiment: Compound was tested in vivo in dogs at a dose of 0.3 mg/kg through intravenous route and number of dogs in which sustained ventricular arrhythmias were induced was recorded.(Base line value-1)
Canis familiaris [33] = experiment: Compound was tested in vivo in dogs at a dose of 1.0 mg/kg through intravenous route and number of dogs in which ventricular fibrillation was induced was recorded.(Base line value-1)
Canis familiaris [34] = experiment: Conduction time for ventricular refractory period of the second premature stimulus was tested in dogs at a dose of 0.1 mg/kg through intravenous administration. (baseline value- 123+/-4); assay type: functional, Canis lupus familiaris, Cardiac ventricle
Canis familiaris [35] = experiment: Compound was tested in vivo in dogs at a dose of 0.1 mg/kg through intravenous route and number of dogs in which ventricular fibrillation was induced was recorded.(Base line value-1)
Canis familiaris [36] = experiment: Conduction time for ventricular refractory period of the second premature stimulus was tested in dogs at a dose of 0.3 mg/kg through intravenous administration. (baseline value- 123+/-4); assay type: functional, Canis lupus familiaris, Cardiac ventricle
Canis familiaris [37] = experiment: Conduction time for ventricular refractory period of the first premature stimulus was tested in dogs at a dose of 1.0 mg/kg through intravenous administration. (baseline value- 137+/-4); assay type: functional, Canis lupus familiaris, Cardiac ventricle
Canis familiaris [38] = experiment: Conduction time from the His bundle to the onset of ventricular depolarizations was tested in dogs at a dose of 1.0 mg/kg through intravenous administration. (baseline value- 17+/-1 ); assay type: functional, Canis lupus familiaris, Cardiac ventricle
Canis familiaris [39] = experiment: Conduction time from the atrium to His bundle was tested in dogs at a dose of 1.0 mg/kg through intravenous administration. (baseline value- 73+/-3 ); assay type: functional, Canis lupus familiaris
Canis familiaris [40] = experiment: Conduction time from the atrium to His bundle was tested in dogs at a dose of 0.1 mg/kg through intravenous administration. (baseline value- 73+/-3 ); assay type: functional, Canis lupus familiaris
Canis familiaris [41] = experiment: Compound was tested in vivo in dogs at a dose of 3.0 mg/kg through intravenous route and number of dogs in which ventricular arrhythmias were not indicible was recorded.(Base line value-2)
Canis familiaris [42] = experiment: Conduction time for ventricular refractory period of the first premature stimulus was tested in dogs at a dose of 3.0 mg/kg through intravenous administration. (baseline value- 137+/-4); assay type: functional, Canis lupus familiaris, Cardiac ventricle

CCCCN(CCCC)CCCC(O)c1ccc(NS(C)(=O)=O)cc1 (configuration not stated)
Time (Canis familiaris [1]): 358 ms
CT1 (Oryctolagus cuniculus [2]): -8.5
Time (Canis familiaris [3]): 15 ms
Rate (Oryctolagus cuniculus [4]): -20.3
Time (Canis familiaris [5]): 115 ms
number of animals (Canis familiaris [6]): 0 animals
number of animals (Canis familiaris [7]): 3 animals
Time (Canis familiaris [8]): 147 ms
number of animals (Canis familiaris [9]): 2 animals
number of animals (Canis familiaris [10]): 1 animals
Time (Canis familiaris [11]): 64 ms
number of animals (Canis familiaris [12]): 1 animals
number of animals (Canis familiaris [13]): 1 animals
number of animals (Canis familiaris [14]): 2 animals
number of animals (Canis familiaris [15]): 4 animals
number of animals (Canis familiaris [16]): 0 animals
CT3 (Oryctolagus cuniculus [17]): 5.2
Time (Canis familiaris [18]): 120 ms
Time (Canis familiaris [19]): 361 ms
ERP3 (Oryctolagus cuniculus [20]): 10.4
Time (Canis familiaris [21]): 66 ms
Time (Canis familiaris [22]): 367 ms
Time (Canis familiaris [23]): 145 ms
ERP1 (Oryctolagus cuniculus [24]): 9.5
FOC (Oryctolagus cuniculus [25]): 0
number of animals (Canis familiaris [26]): 2 animals
number of animals (Canis familiaris [27]): 2 animals
Time (Canis familiaris [28]): 13 ms
number of animals (Canis familiaris [29]): 0 animals
Time (Canis familiaris [30]): 370 ms
Time (Canis familiaris [31]): 13 ms
number of animals (Canis familiaris [32]): 0 animals
number of animals (Canis familiaris [33]): 1 animals
Time (Canis familiaris [34]): 128 ms
number of animals (Canis familiaris [35]): 0 animals
Time (Canis familiaris [36]): 127 ms
Time (Canis familiaris [37]): 145 ms
Time (Canis familiaris [38]): 15 ms
Time (Canis familiaris [39]): 64 ms
Time (Canis familiaris [40]): 71 ms
number of animals (Canis familiaris [41]): 0 animals
Time (Canis familiaris [42]): 145 ms
